Legend:
[1] = folding enthalpy; higher = less favourable; fluorescence melt of hairpins on a sequencing array, two-state fit; conditions: sodium 0.088 M
Outline: (§1)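 Folding enthalpy and melting temperature were estimated with bootstrapped two-state fits and combined across four replicates by inverse-variance weighting, with fitted temperatures raised by 9.35 °C to match UV melts. The data were Cy3 fluorescence of library hairpins, with annealed Cy3 and quencher oligos, on a sequenced MiSeq flow cell in 50 mM Na-HEPES pH 8.0, 25 mM NaCl, imaged in 2.5 °C steps up to 60 °C and normalised to pre-quench Cy3 and control constructs.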

[2] = melting temperature; fluorescence melt of hairpins on a sequencing array, two-state fit, raised by 9.35 °C to match UV melts; conditions: sodium 0.088 M
Outline: as §1

Row | Sequence | folding enthalpy [1] | Tm [2]
1 | GCGGTCCCGAAAGGGCGC (((..(((....)))))) | -18.5 kcal/mol | 60.1 °C
2 | GCGGTCGAAAGACCCCGC ((((((....)))..))) | -14.9 kcal/mol | 47.5 °C
3 | GCGGTCGAAAGACCCGC ((((((....))).))) | -24 kcal/mol | 66.8 °C
4 | GCGGTCGAAAGACGACGC ((((((....)))..))) | -37.4 kcal/mol | 53.8 °C
5 | GCGGTCGACCGC ((((....)))) | -38.5 kcal/mol | 67.7 °C
6 | GCGGTCGCCGC ((((...)))) | -5.62 kcal/mol | 60.6 °C
7 | GCGGTCGGAAACAACCGC (((((.(....).))))) | -34.7 kcal/mol | 55.1 °C
8 | GCGGTCGGCCGC ((((....)))) | -24.2 kcal/mol | 60.1 °C
9 | GCGGTCTCGAAAGAGCGC (((..(((....)))))) | -38.2 kcal/mol | 58.6 °C
10 | GCGGTGACCCGC ((((....)))) | -23.1 kcal/mol | 55.3 °C
11 | GCGGTGACGAAAGTCCGC (((..(((....)))))) | -30.8 kcal/mol | 57.2 °C
12 | GCGGTGCGAAAGCAAAGC ((..(((....)))..)) | -32.1 kcal/mol | 63.3 °C
13 | GCGGTGCGAAAGCAAGGC ((..(((....)))..)) | -19.1 kcal/mol | 51.2 °C
14 | GCGGTGCGAAAGCAGGGC ((..(((....)))..)) | -20.5 kcal/mol | 55.2 °C
15 | GCGGTGCGAAAGCGCGGC ((.(.((....)).).)) | -25 kcal/mol | 64.5 °C
16 | GCGGTGCGAAAGCGCTGC ((.(.((....)).).)) | -21.6 kcal/mol | 66.9 °C
17 | GCGGTGGGAAACCACCAC (.(((((....))))).) | -12.4 kcal/mol | 48.1 °C
18 | GCGGTGGGAAACCATCGC (((.(((....))).))) | -40.9 kcal/mol | 61.8 °C
19 | GCGGTGTTCCGC ((((....)))) | -20 kcal/mol | 65.7 °C
20 | GCGGTTCCCGC ((((...)))) | -22.1 kcal/mol | 67.5 °C
21 | GCGGTTGGAAACAGCCGC ((((.((....)).)))) | -40.1 kcal/mol | 64.6 °C
22 | GCGGTTGTCCGC ((((....)))) | -23.5 kcal/mol | 58.6 °C
23 | GCGGTTTGCCGC ((((....)))) | -41.2 kcal/mol | 60.6 °C
24 | GCGTAAAACGC ((((...)))) | -21.7 kcal/mol | 52.9 °C

Row | Sequence | folding enthalpy [1] | Tm [2]
25 | GCGTAAGCGAAAGCTCGC (((..(((....)))))) | -17.6 kcal/mol | 48.4 °C
26 | GCGTAAGGAAACCTACGC (((((.(....).))))) | -40 kcal/mol | 49 °C
27 | GCGTAAGGAAACTCACGC ((((.((....)).)))) | -26.5 kcal/mol | 43.8 °C
28 | GCGTAAGGAAACTTGCGC (((.(((....))).))) | -39.4 kcal/mol | 54.6 °C
29 | GCGTAATTACGC ((((....)))) | -30 kcal/mol | 51.7 °C
30 | GCGTACAGACGC ((((....)))) | -22.5 kcal/mol | 51 °C
31 | GCGTACGAAAGTAACCGC ((((((....)))..))) | -22.1 kcal/mol | 45 °C
32 | GCGTACGAAAGTACCCGC ((((((....)))..))) | -14.2 kcal/mol | 40.2 °C
33 | GCGTACGCGAAAGCGCGC (((..(((....)))))) | -16.8 kcal/mol | 58.5 °C
34 | GCGTACGGAAACGCACGC ((((.((....)).)))) | -46.7 kcal/mol | 55.4 °C
35 | GCGTACGGAAACGTGCGC (((.(((....))).))) | -54.1 kcal/mol | 64.6 °C
36 | GCGTACGGAAACGTGTGC ((..(((....)))..)) | -29.1 kcal/mol | 44.7 °C
37 | GCGTACGGACGC ((((....)))) | -29.5 kcal/mol | 52.9 °C
38 | GCGTACTCACGC ((((....)))) | -19.5 kcal/mol | 52.3 °C
39 | GCGTAGAAATACGC (((((....))))) | -25.1 kcal/mol | 55.2 °C
40 | GCGTAGAGACGC ((((....)))) | -13.3 kcal/mol | 49.1 °C
41 | GCGTAGCGAAAGCAAGGC ((.(.((....)).).)) | -7.5 kcal/mol | 35.5 °C
42 | GCGTAGCGAAAGCAGCGC (((..((....))..))) | -16.6 kcal/mol | 65.4 °C
43 | GCGTAGCGAAAGCGAGGC ((.(.((....)).).)) | -7.75 kcal/mol | 46.6 °C
44 | GCGTAGCGAAAGCGTCGC (((..((....))..))) | -20.5 kcal/mol | 61.4 °C
45 | GCGTAGCGAAAGCTCAGC ((..(((....)))..)) | -10.8 kcal/mol | 46 °C
46 | GCGTAGCGAAAGCTCCGC (((.(((....))).))) | -40 kcal/mol | 49.7 °C
47 | GCGTAGCGAAAGCTTCGC (((.(((....))).))) | -36.2 kcal/mol | 55 °C
48 | GCGTAGCGAAAGCTTGGC ((..(((....)))..)) | -7.38 kcal/mol | 36.5 °C

Row | Sequence | folding enthalpy [1] | Tm [2]
49 | GCGTAGCTACGC ((((....)))) | -12.6 kcal/mol | 68.1 °C
50 | GCGTAGGGAAACCTGTGC ((..(((....)))..)) | -14.2 kcal/mol | 37.4 °C
51 | GCGTAGTACGC ((((...)))) | -20.8 kcal/mol | 53.1 °C
52 | GCGTAGTGACGC ((((....)))) | -15.4 kcal/mol | 53.7 °C
53 | GCGTATAGACGC ((((....)))) | -24.6 kcal/mol | 50.3 °C
54 | GCGTATCGAAAGATCCGC (((.(((....))).))) | -38.1 kcal/mol | 50.2 °C
55 | GCGTATGGAAACGTACGC (((((.(....).))))) | -48 kcal/mol | 54.7 °C
56 | GCGTCAACACGC ((((....)))) | -21.8 kcal/mol | 48.5 °C
57 | GCGTCACGAAAGTGCCGC (((.(((....))).))) | -46.1 kcal/mol | 59.6 °C
58 | GCGTCAGGAAACTGATGC ((.((((....)))).)) | -43.6 kcal/mol | 54.5 °C
59 | GCGTCCCGAAAGGGTCGC (((.(((....))).))) | -36.9 kcal/mol | 67.8 °C
60 | GCGTCCGAAAGGAATCGC ((((((....)))..))) | -22.6 kcal/mol | 47.8 °C
61 | GCGTCCGCGAAAGCGCGC (((..(((....)))))) | -16.9 kcal/mol | 53.5 °C
62 | GCGTCCGGAAACAGACGC (((((.(....).))))) | -36.1 kcal/mol | 54 °C
63 | GCGTCCTCACGC ((((....)))) | -24.3 kcal/mol | 50.9 °C
64 | GCGTCCTGACGC ((((....)))) | -35.1 kcal/mol | 59.9 °C
65 | GCGTCGCGAAAGCAAGGC ((.(.((....)).).)) | -17.1 kcal/mol | 43.8 °C
66 | GCGTCGCGAAAGCACCGC (((..((....))..))) | -20.8 kcal/mol | 53.9 °C
67 | GCGTCGCGAAAGCATCGC (((..((....))..))) | -17.9 kcal/mol | 53.8 °C
68 | GCGTCGCGAAAGCCAAGC ((.(.((....)).).)) | -20.1 kcal/mol | 48.1 °C
69 | GCGTCGCGAAAGCGCGGC ((..(((....)))..)) | -12.6 kcal/mol | 61.1 °C
70 | GCGTCGCGAAAGCGTAGC ((..(((....)))..)) | -20.8 kcal/mol | 58.6 °C
71 | GCGTCGGAACGC ((((....)))) | -16.8 kcal/mol | 52 °C
72 | GCGTCGGACGC ((((...)))) | -24.1 kcal/mol | 51.7 °C

Row | Sequence | folding enthalpy [1] | Tm [2]
73 | GCGTCGGCACGC ((((....)))) | -10.7 kcal/mol | 56.4 °C
74 | GCGTCGGGAAACCGATGC ((.((((....)))).)) | -34 kcal/mol | 65 °C
75 | GCGTCGGGAAACTGACGC (((((.(....).))))) | -49.8 kcal/mol | 65.3 °C
76 | GCGTCGTCACGC ((((....)))) | -22.4 kcal/mol | 51.8 °C
77 | GCGTCTACACGC ((((....)))) | -25.9 kcal/mol | 51.4 °C
78 | GCGTCTATACGC ((((....)))) | -25 kcal/mol | 54.6 °C
79 | GCGTCTGCGAAAGCACGC (((..(((....)))))) | -18.5 kcal/mol | 52.3 °C
80 | GCGTCTGGAAACAGACAC (.(((((....))))).) | -12.8 kcal/mol | 42.7 °C
81 | GCGTCTGGAAACGGATGC ((.((.(....).)).)) | -35.5 kcal/mol | 44.4 °C
82 | GCGTCTTCACGC ((((....)))) | -26.9 kcal/mol | 51.4 °C
83 | GCGTCTTTACGC ((((....)))) | -27.9 kcal/mol | 53.2 °C
84 | GCGTGAAAACGC ((((....)))) | -32.6 kcal/mol | 58.5 °C
85 | GCGTGACACGC ((((...)))) | -22.1 kcal/mol | 56.8 °C
86 | GCGTGACTACGC ((((....)))) | -27.2 kcal/mol | 59.4 °C
87 | GCGTGAGGAAACTCATGC ((.((((....)))).)) | -35.8 kcal/mol | 53.4 °C
88 | GCGTGAGGAAACTCGTGC ((..(((....)))..)) | -28.7 kcal/mol | 38.9 °C
89 | GCGTGAGGAAACTTGCGC (((..((....))..))) | -30.9 kcal/mol | 48.3 °C
90 | GCGTGCACGAAAGTGCGC (((..(((....)))))) | -9.64 kcal/mol | 51.9 °C
91 | GCGTGCGAAAGCACTCGC ((((((....)))..))) | -12.4 kcal/mol | 51.5 °C
92 | GCGTGCGAAAGCAGTCGC ((((((....)))..))) | -20.1 kcal/mol | 53 °C
93 | GCGTGCGACGC ((((...)))) | -13.9 kcal/mol | 61 °C
94 | GCGTGCTGACGC ((((....)))) | -18.1 kcal/mol | 58.2 °C
95 | GCGTGGAAACGC ((((....)))) | -30.1 kcal/mol | 58.8 °C
96 | GCGTGGACACGC ((((....)))) | -25.5 kcal/mol | 62 °C

Reference: the array DNA melting data of Ke et al. (doi:10.1101/2024.01.08.574731)
